What all share (format): cell-based
Data set [1] can be described thus: Cytotoxicity against rat FRT cells at 12 uM after 24 to 72 hrs by trypan blue staining based assay. The procedure, abridged:
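Wild-type CFTR FRT cells treated with 12 μM compound, with 12 μM PTC124 as the control. Percentages of live and dead cells and cell proliferation were scored at 24, 48 and 72 h after treatment.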

A further data set is filed under the species Homo sapiens. Briefly: Induction of mutation read through activity at human CFTR G542X mutant premature termination codon UGA transfected in FRT cells assessed as increase in CFTR protein expression at 12 uM incubated for 24 hrs by DAPI-staining based immunofluorescence microscopic analysis. The procedure, abridged:
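FRT cells stably carrying pTracer vectors with human G542X-CFTR or WT-CFTR cDNA were exposed to 12 μM compound for 24 h. CFTR was detected by immunofluorescence microscopy, with membrane stained red and nuclei stained with DAPI. Untreated G542X cells served as the negative control.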

The subject of a further data set is HeLa. The data set can be described thus: Induction of read through activity at CFTR gene premature termination codon UGA transfected in human HeLa cells assessed as increase in luciferase activity at 12 uM incubated for 24 hrs by steady-glo luciferase reporter gene assay. The procedure, abridged:
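HeLa cells were transiently transfected with pFLuc-opal (UGA stop) and treated for 24 h at 12 μM, with 12 μM PTC124 as reference. FLuc activity was then measured. pFLuc-WT transfected cells served as the positive control and untreated pFLuc-opal cells as the negative control.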
On the technique in general: A reporter such as luciferase makes a cellular process visible.

The values that follow come from ChEMBL document CHEMBL4613289, “Pharmacophore-Based Design of New Chemical Scaffolds as Translational Readthrough-Inducing Drugs (TRIDs)” (ACS Med Chem Lett, 2020).

Calls of active or inactive are those of the source. The rule behind the calls is not given here.

Regarding `COC(=O)c1csc(COc2cc(Cl)cc(Cl)c2)n1`, the Activity entry in data set [1] is on record as “Non-Toxic”. Also, the result in the data set listed under Homo sapiens and with HeLa was Active.
Turning to `O=C(O)c1ccc2nc(-c3ccccc3Cl)[nH]c2c1`, in data set [1], the Activity entry is given as “Non-Toxic”. For the same compound, the result in the data set listed under Homo sapiens and in the data set on HeLa was Active.
On to `O=C(O)c1cccc(-c2noc(-c3ccccc3F)n2)c1` [ATALUREN], for which the Activity entry in data set [1] is reported as “Non-Toxic”. The result with HeLa was Active.
As to `COC(=O)c1ccc2nc(-c3cc(Cl)cc(Cl)c3)oc2c1`, in data set [1], the Activity result is recorded as “Non-Toxic”. In the data set with HeLa, the outcome was Active.
Turning to `O=S(=O)(Oc1ccc(F)cc1F)c1cccc(S(=O)(=O)Oc2ccc(F)cc2F)c1`, the Activity result in data set [1] is listed as “Non-Toxic”. Moreover, the result with HeLa was Active.
